Test results as given in the RNAGym collection of RNA variant scans (doi:10.1126/science.aae0568).
This sample holds only a part of the variants without activity.

B1: tRNA (parent)
chain: GUUCCGUUGGCGUAAUGGUAACGCGUCUCCCUCCUAAGGAGAAGACUGCGGGUUCGAGUCCCGUACGGAACG

Variants of: B1
Assay: yeast fitness relative to wild type (ratio to wild type); higher = fitter; tRNA-Arg(CCU), competitive growth, 37 C, YPD
Outline: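 Variants of the tRNA-Arg(CCU) gene were chemically synthesised with a 3% per-site mutation rate across 69 sites and placed at the native genomic locus in Saccharomyces cerevisiae. Six parallel replicates of the pooled strains were competed in YPD at 37°C for 24 hours, and gene amplicons from the start and end populations were read by 100-nucleotide paired-end sequencing. Darwinian fitness relative to wild type was derived from changes in genotype frequencies. Genotypes required ≥ 100 starting reads, and estimates < 0.5 were set to 0.5.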

Variant | yeast fitness
G23A U35G G58A | ≤ 0.5
G23A U47A G58C | 0.596
G23A U47C | 0.781
G23A U54A | 0.605
G23A U54C | 0.533
G23A U59C G68A | ≤ 0.5
G23A U64G | 0.717
G23C A37C C46G C66U | ≤ 0.5
G23C A37C G52C C66G A69C | 0.612
G23C A37G G44C A45C G50A C55G C66A | ≤ 0.5
G23C A37U G41A G63A | 0.558
G23C A37U U47C C60G C66U | ≤ 0.5
G23C A37U U47C U54C C66U | ≤ 0.5
G23C A40G | 0.639
G23C A40U C55U | ≤ 0.5
G23C A42C | 0.721
G23C A42C U47A C49G | ≤ 0.5
G23C A42C U47A C49G A69U A70U | ≤ 0.5
G23C A42G G67A | ≤ 0.5
G23C A42U A43G | ≤ 0.5
G23C A42U C49G A65U | ≤ 0.5
G23C A43G G58C U64G | 0.57
G23C A43U C61U G68A | 0.52
G23C A43U G56A | 0.628

Variant | yeast fitness
G23C A45C | 0.554
G23C A45C C66G | ≤ 0.5
G23C A45G | 0.773
G23C A45U G51C | ≤ 0.5
G23C A57G | 0.677
G23C A57G G63C A65U | ≤ 0.5
G23C A57G G68A | 0.859
G23C A65C | 0.619
G23C A65G | 0.587
G23C A65G A69U | 0.524
G23C A69C | 0.612
G23C A69U | 0.737
G23C A70C | 0.73
G23C C24A A57G G68A | ≤ 0.5
G23C C24A C30G A37C A45U G68C | ≤ 0.5
G23C C24A C30G A40U U47A G51C G63A C66A A69U | 0.54
G23C C24A C49A U54C | 0.655
G23C C24G | 0.783
G23C C24G C33G A40U C49A | ≤ 0.5
G23C C24G C34G | ≤ 0.5
G23C C24G C34G C61U | ≤ 0.5
G23C C24G C34G U64A | ≤ 0.5
G23C C24G G50A | 0.585
G23C C24G G50A A57G | ≤ 0.5

Variant | yeast fitness
G23C C24G G63C A65U | ≤ 0.5
G23C C24U | 0.61
G23C C24U A36G A57U G63A | ≤ 0.5
G23C C24U U59A | ≤ 0.5
G23C C27A A45G G51C G63A G68A | ≤ 0.5
G23C C27A A45G G51C G68A | 0.701
G23C C27A G56A A57U A69U | ≤ 0.5
G23C C27G A45G G52A C66A | 0.634
G23C C27G C31A A45U G67A | ≤ 0.5
G23C C27G C31U | ≤ 0.5
G23C C27G C61U C66U | ≤ 0.5
G23C C27G U35G C62A | 0.59
G23C C27G U53C C61A G68A | ≤ 0.5
G23C C27G U53C C62A | 0.619
G23C C27U | 0.726
G23C C27U A45G G52A G58A | ≤ 0.5
G23C C27U C30U | 0.53
G23C C29A | 0.548
G23C C29A A45U | ≤ 0.5
G23C C29A C49U | 0.596
G23C C29A G38A | ≤ 0.5
G23C C29A G38A A57G | ≤ 0.5
G23C C29A G44A | 0.608
G23C C29G A43U G50A | 0.702

Variant | yeast fitness
G23C C29G A43U G50A A57G | ≤ 0.5
G23C C29G A43U G50A G63A A65C | ≤ 0.5
G23C C29G A43U G50A G68U | ≤ 0.5
G23C C29G C33U C46U C55U | ≤ 0.5
G23C C29U | 0.604
G23C C29U C49A | ≤ 0.5
G23C C30A | 0.6
G23C C30A C46A | ≤ 0.5
G23C C30G A65C | ≤ 0.5
G23C C30G A70G | ≤ 0.5
G23C C30G C49U A65C | ≤ 0.5
G23C C30G C62U | ≤ 0.5
G23C C30G G67A | ≤ 0.5
G23C C30U C34U G67C | ≤ 0.5
G23C C30U C46U | ≤ 0.5
G23C C31A | 0.633
G23C C31A A36U A70C | 0.557
G23C C31A C49A | 0.758
G23C C31G | 0.654
G23C C31G A40U G51A | 0.656
G23C C31G A40U G51A A57C | ≤ 0.5
G23C C31G C33A A57U U59A G63A | ≤ 0.5
G23C C31G G38C | ≤ 0.5
G23C C31G G44C U47A A69C | ≤ 0.5

Variant | yeast fitness
G23C C31G G44C U47A C66U A69C | ≤ 0.5
G23C C31U C49U | 0.58
G23C C31U C55A | ≤ 0.5
G23C C33A | ≤ 0.5
G23C C33A A36U | 0.529
G23C C33G A42U C66A | 0.643
G23C C33G A42U G56U C62U | ≤ 0.5
G23C C33G C46A | 0.53
G23C C33U A42G A43C U64A C66A A69C A70C | ≤ 0.5
G23C C33U A43U A45C | ≤ 0.5
G23C C34A A36C A37C A40C G67U | ≤ 0.5
G23C C34U A36U | ≤ 0.5
G23C C34U A36U C49A C66U | ≤ 0.5
G23C C34U A36U C55A | 0.581
G23C C46A G56A C62U | 0.758
G23C C46U | 0.568
G23C C49G A57G A70U | ≤ 0.5
G23C C49G A70C | ≤ 0.5
G23C C49G C62U | ≤ 0.5
G23C C49U | 0.71
G23C C49U C55G | ≤ 0.5
G23C C49U C62A C66A | ≤ 0.5
G23C C49U G52C C60U C61G | ≤ 0.5
G23C C55G A69U | ≤ 0.5

Variant | yeast fitness
G23C C55G C60A | ≤ 0.5
G23C C55G G67A | 0.526
G23C C55U | ≤ 0.5
G23C C60A | 0.72
G23C C60G | ≤ 0.5
G23C C60G G68C | ≤ 0.5
G23C C60U | ≤ 0.5
G23C C61A | ≤ 0.5
G23C C61G | 0.587
G23C C61G G68C | 0.5
G23C C61U | 0.703
G23C C62A | 0.541
G23C C62G C66A | ≤ 0.5
G23C C62U | 0.743
G23C C66U | 0.723
G23C G25A C30G A65C | ≤ 0.5
G23C G38C C49G | 0.534
G23C G38C G52C G58A | ≤ 0.5
G23C G39A C62G | ≤ 0.5
G23C G39C G67A | ≤ 0.5
G23C G44C C46U G58A | ≤ 0.5
G23C G44C C49U | ≤ 0.5
G23C G44C C49U A57C | ≤ 0.5
G23C G48A | 0.668

Variant | yeast fitness
G23C G48C | 0.686
G23C G48C A69U | ≤ 0.5
G23C G50A C61U | ≤ 0.5
G23C G50C G63C G67A | 0.64
G23C G51A | 0.671
G23C G52A | ≤ 0.5
G23C G52C | 0.523
G23C G56A A57G | ≤ 0.5
G23C G58C | 0.669
G23C G67C | 0.58
G23C G68C | 0.697
G23C U26A G50A A65C | 0.533
G23C U26C C27U A42U | 0.566
G23C U26C C27U C46U A69C | ≤ 0.5
G23C U26C C46G | 0.57
G23C U28A A36C | ≤ 0.5
G23C U28A G39A G48A C61G C66G | ≤ 0.5
G23C U28G A42U U59A | ≤ 0.5
G23C U32A | 0.565
G23C U32A A69C | ≤ 0.5
G23C U32A C49A U54G | ≤ 0.5
G23C U32A C49U | ≤ 0.5
G23C U32C | 0.72
